Only some compounds are listed: those with a hit (about 4% of all), similar ones and a draw of the others.
Exocytosis inh: LAMP-1 surface exposure blockers, TALL-104 cells – cell-based, flow cytometry, MLPCN library, primary screen. 0.66% of 360,000 active. AID 651702, 2012. inhibition, % at 10 µM. TALL-104 LAMP-1 surface exposure; cells stimulated with thapsigargin and PMA;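 active means inhibition above about 55%, limit read from the data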
UPR CHOP act: activators of apoptotic CHOP UPR arm, primary screen, cell-based, CHO-CHOP luciferase reporter, luminescence, uHTS | UPR activation; percent of tunicamycin response over DMSO baseline | activation, % at 10 µM | 0.34% of 330,000 active | AID 449763, 2010;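 active means at 10 µM dose, activation of 40% or more, normalized to positive control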;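 further: 100% = tunicamycin at 10 µg/mL and 0% = DMSO alone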
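Dosing – one dose, 10 µM in 0.5% DMSO · System – CHO-CHOP cells, stable luciferase reporter of PERK-eIF2a-CHOP signalling · Input – 500 cells/well · Control set – tunicamycin 10 µg/mL final as positive, DMSO-only wells as negative · Timing – 6 h compound treatment, 37 °C · Measure – % activation vs tunicamycin · Technique – luminescence read with Steady-Glo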
XBP1 UPR activ: activators of adaptive XBP1 UPR arm, primary screen, cell-based, CHO-XBP1 luciferase reporter, luminescence, uHTS | IRE1-XBP1 UPR activation; percent of tunicamycin response, DMSO as zero | AID 463104, 2010 | 0.33% of 330,000 active | activation, % at 20 µM;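 active means versus positive control, 20 µM dose yields 30% or more activation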;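 further: 100% = tunicamycin at 10 µg/mL and 0% = DMSO only wells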
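assay system = CHO-XBP1 luciferase reporter cells | amount = 1000 cells/well | buffer or medium = F12 plus 10% FBS | compound dosing = single point, 20 µM final compound, 1% DMSO | incubation = 16-18 h cell attachment at 37 °C, then 6 h compound exposure | detection = Steady-Glo luminescence read | controls = tunicamycin 10 µg/mL and vehicle-only wells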
ABHD5 PLIN5 PPI: ABHD5-PLIN5 interaction inhibitors, primary screen, cell lysate, split luciferase complementation, luminescence. Split G. princeps luciferase complementation, 4 h. inhibition, % at 4 µM. 0.78% of 360,000 active;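 active means inhibition above the mean inhibition across every tested compound plus 3 SD, cut at about 22% in these data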;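 further: 0% = DMSO only wells and the 100% control is not disclosed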
Target sequence (Q00G26 whole entry, looked up): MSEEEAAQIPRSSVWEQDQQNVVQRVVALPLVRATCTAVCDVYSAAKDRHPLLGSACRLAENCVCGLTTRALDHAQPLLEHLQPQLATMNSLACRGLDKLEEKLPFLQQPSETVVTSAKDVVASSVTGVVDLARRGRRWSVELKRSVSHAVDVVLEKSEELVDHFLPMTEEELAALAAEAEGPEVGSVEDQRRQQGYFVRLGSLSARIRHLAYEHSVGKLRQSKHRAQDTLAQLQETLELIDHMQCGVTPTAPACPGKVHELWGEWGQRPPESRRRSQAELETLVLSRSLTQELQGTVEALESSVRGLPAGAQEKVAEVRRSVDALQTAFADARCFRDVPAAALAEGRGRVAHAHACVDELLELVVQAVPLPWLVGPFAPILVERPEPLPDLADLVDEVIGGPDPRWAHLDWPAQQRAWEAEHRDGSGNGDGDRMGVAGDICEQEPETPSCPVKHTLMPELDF
Target sequence (Q8WTS1 whole entry, looked up): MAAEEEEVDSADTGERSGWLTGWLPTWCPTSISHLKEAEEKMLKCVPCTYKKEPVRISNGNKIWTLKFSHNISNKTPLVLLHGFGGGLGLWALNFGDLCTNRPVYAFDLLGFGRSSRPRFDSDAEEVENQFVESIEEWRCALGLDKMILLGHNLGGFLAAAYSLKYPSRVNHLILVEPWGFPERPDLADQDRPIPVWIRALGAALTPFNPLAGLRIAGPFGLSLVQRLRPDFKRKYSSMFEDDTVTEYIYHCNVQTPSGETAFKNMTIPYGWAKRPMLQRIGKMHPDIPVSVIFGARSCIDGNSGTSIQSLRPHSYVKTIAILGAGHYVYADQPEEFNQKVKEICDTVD
Mdm2 MdmX PPI: inhibitors of human Mdm2-MdmX association, primary screen, cell-based, luminescence, split luciferase, SaOS-2, uHTS | AID 485346, 2010 | 3% of 330,000 active | SaOS-2 split-luciferase Mdm2/MdmX complementation | inhibition, % at 8 µM;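 active means inhibition of at least 50% at 8 µM in the primary screen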
Mdm2 MdmX conf: Mdm2-MdmX complex disruptors, retested hits, confirmation, luminescence, single concentration. shares compounds with Mdm2 MdmX PPI. 55% of 10,000 active. inhibition, % at 8 µM. Mdm2-MdmX binding, luminescent assay; in the data active means inhibition above about 40%
Full FLuc ctr: full-length luciferase signal inhibition, confirmation, counter-screen for Mdm2/MdmX interaction inhibitor project, cell-based, single concentration, SaOS-2 | 77% of 6,200 active | shares compounds with Mdm2 MdmX PPI | SaOS-2 full-length luciferase counterscreen, luminescence | inhibition, % at 8 µM;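 active means mean inhibition at 8 µM reaching about 37%, which flags the compound as non-specific, limit read from the data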;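 further: p53-null SaOS-2 cells with luciferase driven by a doxycycline-inducible promoter; compound on cells about two nights before reading with doxycycline added after day one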
Active calls of the source: *; · = not tested or not shown.

SMILES	Exocytosis inh	UPR CHOP act	XBP1 UPR activ	ABHD5 PLIN5 PPI	Mdm2 MdmX PPI	Mdm2 MdmX conf	Full FLuc ctr
COc1ccccc1N(Cc1ccccc1)S(=O)(=O)c1cccc(C(=O)Nc2cc(C)ccn2)c1	10	-3	-7	-7	68*	56*	160*
Cn1nc(-c2ccc(Cl)cc2)c2cc(C(=O)NC3CC3)sc21	11	0	-1	-1	59*	25	·
CCn1c(=N)c(C(=O)NC)cc2c(=O)n3cccc(C)c3nc21	0	·	·	-1	·	·	·
COc1ccc(NC(=O)C2=C(C)NC(=O)NC2c2cccs2)c(OC)c1 (stereo not given)	-6	4	1	-9	14	·	·
COc1cc(NC(=O)c2cccs2)c(C(=O)OCC(=O)NCc2ccccc2)cc1OC	0	-1	4	-2	58*	16	·
COc1ccc(N(C)C(=O)c2cc3c(s2)-c2ccc(Cl)cc2S(=O)(=O)C3)c(OC)c1	4	3	10	0	56*	19	·
C=CCNCC(=O)N1N=C(c2ccc3ccccc3c2)CC1c1ccc(OC)cc1 (stereo not given)	37	-1	1	16	43	·	·
COc1ccc2c(c1)c1nc3n(c(=O)c1n2CC(=O)Nc1cc(C)[nH]n1)CCS3	·	0	-2	·	67*	59*	101*
COc1ccccc1NC(=O)N1CCN(c2ccnc3cc(Cl)ccc23)CC1	-5	0	-3	0	22	·	·
Cn1c(=O)[nH]c(=O)c2c1nc(N1CCCC1)n2CCCSc1nc2ccccc2o1	-1	0	5	-4	8	·	·
C/C(CC1CC(C)OC1=O)=N\NC(N)=S (stereo not given)	-3	0	0	1	-6	·	·
COc1cccc(OC)c1OCc1cc(C2C3CCCC=C3C(C#N)=C(N)C2(C#N)C#N)c(C)cc1C (stereo not given)	3	5	-2	8	51*	1	·
O=C(CCN1CCN(Cc2ccccc2)CC1)Nc1cccc(Cl)c1	0	-2	0	6	10	·	·
COc1ccc(Nc2nnc(SC(C(=O)Nc3cc(C)ccc3C)c3ccccc3)s2)cc1 (stereo not given)	0	1	-1	-1	84*	5	·
CCN1CCN(c2cc(C)c3cc(NC(=O)c4ccc5c(c4)OCO5)ccc3n2)CC1	27	11	24	4	71*	50*	84*
COC(=O)c1cn(NC(=O)c2cc([N+](=O)[O-])ccc2F)c(=O)c2ccccc12	-5	-1	-2	-6	83*	76*	54*
O=C(N/N=C/c1cc(Br)cs1)C(O)c1ccccc1 (stereo not given)	4	3	2	-4	23	·	·
CCOc1ccc(N(CC(=O)NCCOc2ccc(C)cc2)S(=O)(=O)c2ccccc2)cc1	0	3	-5	-10	23	·	·
Nc1c(Cl)cc(NC(=O)c2ccccc2C(=O)O)cc1Br	10	0	1	0	1	·	·
CCCC[C@@H](CN[C@H](C)CNC)NCC1CCC(C(C)(C)C)CC1 (stereo not given in full)	·	8	11	·	100*	97*	56*
COc1ccc(NC(=O)Nc2cccc3ccccc23)cc1OC	-2	0	-4	-2	29	·	·
CCN1CCN(CCNC(=O)C2CCN(Cc3nc(-c4ccc(Cl)cc4)oc3C)CC2)CC1	·	2	7	·	99*	53*	37*
CCCCCCCCC[n+]1cccc2c3ccccc3ccc21	56*	9	15	29*	91*	87*	57*
N/C(=N\OC(=O)Nc1ccccc1)c1ncc(C(F)(F)F)cc1Cl	-4	2	6	0	51*	4	·
Cc1ccc2nc3c(cc(C(=O)NCc4ccccc4)c(=N)n3CCCn3ccnc3)c(=O)n2c1	-1	·	·	0	·	·	·
SMILES	Exocytosis inh	UPR CHOP act	XBP1 UPR activ	ABHD5 PLIN5 PPI	Mdm2 MdmX PPI	Mdm2 MdmX conf	Full FLuc ctr
COc1ccccc1-c1c(C)c(C)nc(N)c1C#N	0	0	-1	0	21	·	·
Cc1ccc(/C=N/Nc2ccnc3cc(Cl)ccc23)c(C)c1	42	26	22	-9	100*	29	·
N#C/C(=C\c1c(Cl)cccc1Cl)c1nc2ccccc2[nH]1	0	0	-1	-4	-18	·	·
COc1cc(C#Cc2c(C=O)n(C)c3ccccc23)cc(OC)c1	8	6	0	5	66*	39	78*
O=C(Nc1cccc(Cl)c1)Nc1nnc(CC2=CCCCC2)s1	6	0	7	-2	80*	43*	88*
CCOc1cc(N2CCOCC2)c(OCC)cc1NC(=O)c1cc(-c2ccco2)nc2ccccc12	2	4	-4	-5	70*	66*	72*
Cc1ccc(NC(=S)NCc2ccc3[nH]c4c(c3c2)CCCC4)cc1	9	2	1	6	72*	8	·
N#C/C(=C/c1ccc(O)cc1)C(=O)NCc1ccc(Cl)cc1	-6	1	-1	4	-1	·	·
CCCc1cc(C(=O)Nc2ccc(F)cc2F)no1	3	7	7	2	-13	·	·
CCOC(=O)C(C)(C)N(Cc1cccc(C)c1)S(=O)(=O)c1cccc([N+](=O)[O-])c1	2	-1	-4	4	14	·	·
COc1cc(C2=NOC(C(=O)NCc3ccc(F)cc3)C2)cc(OC)c1OC (stereo not given)	4	-1	11	8	61*	58*	83*
COc1ccccc1C/C(N)=N/OC(=O)c1cccc([N+](=O)[O-])c1C	-1	2	2	-2	57*	36	102*
COc1cccc(-c2nc(N3CC(C)CC(C)C3)c3ccccc3n2)c1O (stereo not given)	3	3	46*	-6	61*	14	·
COc1cccc(OCc2cc(C(=O)N(C)Cc3nccn3C)no2)c1	2	3	-4	-5	-49	·	·
CS(=O)(=O)c1nc(-c2cccs2)cc(C(F)(F)F)n1	·	-10	-7	·	100*	99*	1
Cc1ccc2c(C)c(C(=O)Nc3ccc(S(N)(=O)=O)cc3)oc2c1C	15	3	-1	5	18	·	·
